The test system of data set [1] is Trypanosoma brucei brucei. Put plainly: Antitrypanosomal activity against Trypanosoma brucei brucei 427 bloodstream forms after 24 hrs by propidium iodide dye based flow cytometry. The class given is functional. To be noted: Trypanosoma brucei, 427, 24 h. A digest of the protocol:
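Bloodstream T. b. brucei 427 grown in HMI-9 with 10% FBS, penicillin/streptomycin, 37 °C, 5% CO2. Exponential-phase cells seeded at 5x10^5/mL; compounds added from DMSO stocks, 1% v/v DMSO final. […] Exposure 24 h, then diluted into PBS/1% glucose with 2 µg/mL PI and counted by flow cytometry. Viability given as % of DMSO-treated cell count.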

Data set [2] concerns Trypanosoma brucei brucei. Put plainly: Antitrypanosomal activity against Trypanosoma brucei brucei 427 bloodstream forms infected CHO-K1 cells expressing redox biosensor hGrx-roGFP2 assessed as induction of hGrx-roGFP2 oxidation at 77.5 to 310 nM preincubated for 1 hr followed by DTT addition measured after 30 mins by flow cytometric method. The class given is functional. The procedure, abridged:
(§1)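 Parasites induced with oxytetracycline for 24 h, then moved to 1x10^6/200 µL without inducer. Treated in triplicate for 1 h at 37 °C with 78–310 nM test compound, 1 mM menadione, 15 µM nifurtimox, 1 mM DTT or 1% DMSO. Half then given 1 mM DTT for 30 min more. PI at 2 µg/mL added; biosensor read at 488/530 nm in PI-negative cells only, as % reduction relative to DMSO.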
A general note: Flow cytometry measures light scatter and fluorescence of single cells or particles in a stream.

The test system of data set [3] is Trypanosoma brucei brucei. Put plainly: Antitrypanosomal activity against Trypanosoma brucei brucei 427 bloodstream forms assessed as induction of membrane damage at 310 nM after 2 hrs by propidium iodide dye based flow cytometry relative to control. The class given is functional. The procedure, abridged: (§2)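 Bloodstream strain 427 at 5x10^5/mL in triplicate, exposed to 310, 155 or 77.5 nM, 0.001% v/v Triton X-100, 15 µM nifurtimox or 1% v/v DMSO. Incubated 0.5, 1, 2 or 4 h, then diluted into PBS/1% glucose. PI added at 2 µg/mL just before flow cytometry. Result is % PI-positive cells, mean ± SD (n=3), with one-way ANOVA and Dunnett's test against DMSO.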

The subject of data set [4] is Trypanosoma brucei brucei. Put plainly: Antitrypanosomal activity against Trypanosoma brucei brucei 427 bloodstream forms infected CHO-K1 cells expressing redox biosensor rxYFP assessed as induction of rxYFP oxidation at 1 to 10 uM after 1 hr by propidium iodide based flow cytometry relative to control. The class given is functional. The procedure, abridged: (§3)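 CHO-K1 cells expressing rxYFP in DMEM with 10% FCS, given 400 µg/mL zeocin 48 h before the assay. Trypsinized cells seeded at 8x10^5/mL and treated in triplicate for 1 h at 37 °C with 1, 5 or 10 µM test compound, 1 mM menadione, H2O2 or DTT, or 1% DMSO. Some wells then given 1 mM DTT for 30 min. PI-negative cells analysed by flow cytometry (488/530 nm), as % reduction relative to DMSO.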

Data set [5] deals with Trypanosoma brucei brucei. Description: Antitrypanosomal activity against Trypanosoma brucei brucei 427 bloodstream forms assessed as membrane damage in presence of bipyridine at 0.31 uM after 2 hr by propidium iodide staining-based flow cytometry.
Data set [6] relates to Trypanosoma brucei brucei. Put plainly: Inhibition of Trypanosoma brucei brucei recombinant trypanothione synthetase using GSH/spermididine as substrate assessed as residual activity by measuring phosphate release from ATP at 30 uM after 15 mins by Biomol Green reagent based assay relative to control.
In data set [7] the test system is Trypanosoma brucei brucei. Put plainly: Antitrypanosomal activity against Trypanosoma brucei brucei 427 bloodstream forms assessed as induction of membrane damage at 155 nM after 2 to 4 hrs by propidium iodide dye based flow cytometry. The class given is functional. A digest of the protocol:
as §2

Data set [8] deals with Trypanosoma brucei brucei. Put plainly: Antitrypanosomal activity against Trypanosoma brucei brucei 427 bloodstream forms assessed as decrease in parasite levels with discrete lysosomal signal at 0.31 uM preincubated for 30 mins followed by addition of Lysotracker red DND-99 further incubated for 30 mins and measured by epifluorescence microscopy relative to control. The class given is functional.

The subject of data set [9] is Trypanosoma brucei brucei. Description: Antitrypanosomal activity against Trypanosoma brucei brucei 427 bloodstream forms assessed as induction of mitochondrial damage at 0.31 uM preincubated for 30 mins followed by addition of Mitotracker red CM-H2XRos further incubated for 30 mins and measured by epifluorescence microscopy. The class given is functional. The procedure, abridged: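 Strain 427 at 1x10^6/mL treated with 0.31 µM test compound for 30 min. MitoTracker Red CM-H2XRos then added at 250 nM for 30 min more. Cells centrifuged, PBS-washed, fixed in 4% paraformaldehyde for 18 min, mounted with DAPI. Mitochondrial morphology and staining intensity compared with 1% DMSO-treated cells by fluorescence microscopy.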

Data set [10] concerns Trypanosoma brucei brucei. Put plainly: Antitrypanosomal activity against Trypanosoma brucei brucei 427 bloodstream forms assessed as induction of membrane damage at 310 nM after 2 to 4 hrs by propidium iodide dye based flow cytometry. The class given is functional. A digest of the protocol: as §2
Another data set has as its system Leishmania infantum. Description: Inhibition of Leishmania infantum recombinant trypanothione synthetase using GSH/spermididine as substrate assessed as residual activity by measuring phosphate release from ATP at 30 uM after 15 mins by Biomol Green reagent based assay relative to control.
The nature of data set [11]: Selectivity index, ratio of EC50 for murine macrophage J774 cells to EC50 for Trypanosoma brucei brucei 427 bloodstream forms. The class given is toxicity. The note with it: mouse; read-out: Ratio EC50.
Data set [12] deals with Trypanosoma brucei brucei. Description: Antitrypanosomal activity against Trypanosoma brucei brucei 427 bloodstream forms infected CHO-K1 cells expressing redox biosensor hGrx-roGFP2 assessed as induction of hGrx-roGFP2 oxidation at 77.5 to 310 nM after 1 hr by flow cytometric method. The class given is functional. A digest of the protocol:
as §1

Data set [13] concerns Trypanosoma brucei brucei. Put plainly: Antitrypanosomal activity against Trypanosoma brucei brucei 427 bloodstream forms assessed as increase in intracellular free iron level at 3.1 uM co-incubated with DFO after 1 hr by PhenGreen SK diacetate reagent based flow cytometry. The class given is functional, cell-based. A digest of the protocol: (§4)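 Strain 427 at 2x10^6/mL in triplicate with 3.1 µM test compound, with or without 10 or 100 µM deferoxamine or bipyridine; 1% DMSO control. After 40 min at 37 °C/5% CO2, PhenGreen SK diacetate added at 10 µM for 20 min more. Cells diluted in PBS/1% glucose and probe fluorescence (ex 488 nm) read by flow cytometry; mean ± SD (n=3).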

The subject of data set [14] is Trypanosoma brucei brucei. Description: Antitrypanosomal activity against Trypanosoma brucei brucei 427 bloodstream forms assessed as induction of membrane damage at 310 nM after 3 hrs by propidium iodide dye based flow cytometry relative to control. The class given is functional.
The test system of data set [15] is Trypanosoma brucei brucei. Put plainly: Antitrypanosomal activity against Trypanosoma brucei brucei 427 bloodstream forms assessed as induction of membrane damage at 310 nM after 1 hr by propidium iodide dye based flow cytometry. The class given is functional. A digest of the protocol:
as §2

Data set [16] relates to Trypanosoma brucei brucei. Put plainly: Antitrypanosomal activity against Trypanosoma brucei brucei 427 bloodstream forms assessed as induction of membrane damage at 310 nM parasite preincubated with 125 to 500 uM DFO for 3 hrs followed by test compound addition measured after 3 hrs by propidium iodide dye based flow cytometry relative to control. The class given is functional. A digest of the protocol:
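Strain 427 at 1x10^6/mL in triplicate at 37 °C. Arm A: 0.31 µM test compound with 100 µM DFO or bipyridine for 2 h. Arm B: DFO at 125–500 µM for 3 h, then 0.31 µM test compound for a further 3 h. Membrane integrity read by PI staining and flow cytometry; mean ± SD (n=3).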

The subject of data set [17] is Trypanosoma brucei brucei. Description: Antitrypanosomal activity against Trypanosoma brucei brucei 427 bloodstream forms assessed as increase in intracellular free iron level at 3.1 uM after 1 hr by PhenGreen SK diacetate reagent based flow cytometry. The class given is functional. A digest of the protocol:
as §4

In data set [18] the test system is Trypanosoma brucei brucei. Description: Antitrypanosomal activity against Trypanosoma brucei brucei 427 bloodstream forms assessed as induction of membrane damage at 77.5 to 310 nM by propidium iodide dye based flow cytometry. The class given is functional. The note with it: TDE = time-dependent effect. A digest of the protocol: as §2
The test system of the next data set is Trypanosoma cruzi. Description: Inhibition of Trypanosoma cruzi recombinant trypanothione synthetase using GSH/spermididine as substrate assessed as residual activity by measuring phosphate release from ATP at 30 uM after 15 mins by Biomol Green reagent based assay relative to control.
In data set [19] the test system is Trypanosoma brucei brucei. Put plainly: Antitrypanosomal activity against Trypanosoma brucei brucei 427 bloodstream forms assessed as increase in intracellular free iron level at 3.1 uM co-incubated with bipyridine for 1 hr by PhenGreen SK diacetate reagent based flow cytometry.
Data set [20] concerns Trypanosoma brucei brucei. Put plainly: Antitrypanosomal activity against Trypanosoma brucei brucei 427 bloodstream forms infected CHO-K1 cells expressing redox biosensor rxYFP assessed as induction of rxYFP oxidation at 10 uM preincubated for 1 hr followed by DTT addition measured after 30 mins by propidium iodide based flow cytometry relative to control. The class given is functional. A digest of the protocol:
as §3

Calls of active or inactive are those of the source. The rule behind the calls is not given here.

What is called EC50 is the concentration needed to bring the measured effect to its halfway point. Low values mean a more potent agent, high ones a less potent agent. In data set [1], `CCOC(=O)c1csc(NC(=O)c2csc(NC(=O)c3csc(NC(=O)OC(C)(C)C)n3)n2)n1` returned an EC50 of 310 nM. Moreover, the result in [2], in data set [9], in data set [13], in [19] and in data set [20] was inactive. For the same compound, the Activity in [3] is 87%; in data set [4], 10%; in [5], 47%; in data set [6] it was 120%; in data set [10], 80 - 90%; in the data set on Leishmania infantum it was 106%. Also, the Activity in [12] is 10%; in data set [14], 80%; in data set [15], 10%; in data set [16] it was 40 - 67%; in data set [17], 50%; in [18], “Tde”. Moreover, in the data set with Trypanosoma cruzi, the Activity stood at 126%. The result in data set [7] was Active. For the same compound, in [8], the “fold change (FC)” value is on record as greater than 3. Also, the selectivity ratio in [11] worked out at 16.5.
